The source made the active and inactive calls. No cut-off for these calls is given here.
Assays:
[1] = test system: Candida albicans; assay: Antimicrobial activity against Candida albicans ATCC 10231 assessed as zone of inhibition at 5230 uM incubated overnight at 37 degC; format: functional, organism-based
[2] = test system: Escherichia coli; assay: Antimicrobial activity against Escherichia coli ATCC 25922 assessed as zone of inhibition at 1639 uM incubated overnight at 37 degC; format: functional, organism-based
Summary of the method: (§1)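 Pure isolates screened against a panel of five bacteria and one fungus, each at a single concentration within 1639–5230 μM. A commercial antibiotic and antifungal agent were tested in parallel as references. Growth inhibition was recorded as the zone of inhibition.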

[3] = test system: Staphylococcus aureus; assay: Antimicrobial activity against Staphylococcus aureus ATCC 25923 assessed as zone of inhibition at 1639 uM incubated overnight at 37 degC; format: functional, organism-based; summary of the method: as §1
[4] = test system: Staphylococcus aureus; assay: Antimicrobial activity against methicillin-resistant Staphylococcus aureus 344/2-32 assessed as zone of inhibition at 1639 uM incubated overnight at 37 degC; format: functional, organism-based
[5] = test system: Pseudomonas aeruginosa; assay: Antimicrobial activity against Pseudomonas aeruginosa ATCC 27853 assessed as zone of inhibition at 1639 uM incubated overnight at 37 degC; format: functional, organism-based; summary of the method: as §1
[6] = test system: Streptococcus pyogenes; assay: Antimicrobial activity against Streptococcus pyogenes 345/1 assessed as zone of inhibition at 1639 uM incubated overnight at 37 degC; format: functional, organism-based; summary of the method: as §1
[7] = test system: Candida albicans; assay: Antimicrobial activity against Candida albicans ATCC 10231 assessed as zone of inhibition at 1639 uM incubated overnight at 37 degC; format: functional, organism-based; summary of the method: as §1
[8] = test system: Escherichia coli; assay: Antimicrobial activity against Escherichia coli ATCC 25922 assessed as zone of inhibition at 3875 uM incubated overnight at 37 degC; format: functional, organism-based; summary of the method: as §1
[9] = test system: Staphylococcus aureus; assay: Antimicrobial activity against Staphylococcus aureus ATCC 25923 assessed as zone of inhibition at 3875 uM incubated overnight at 37 degC; format: functional; details: read-out: IZ; summary of the method: as §1
[10] = test system: Staphylococcus aureus; assay: Antimicrobial activity against methicillin-resistant Staphylococcus aureus 344/2-32 assessed as zone of inhibition at 3875 uM incubated overnight at 37 degC; format: functional, organism-based
[11] = test system: Pseudomonas aeruginosa; assay: Antimicrobial activity against Pseudomonas aeruginosa ATCC 27853 assessed as zone of inhibition at 3875 uM incubated overnight at 37 degC; format: functional; details: read-out: IZ; summary of the method: as §1
[12] = test system: Streptococcus pyogenes; assay: Antimicrobial activity against Streptococcus pyogenes 345/1 assessed as zone of inhibition at 3875 uM incubated overnight at 37 degC; format: functional, organism-based
[13] = test system: Candida albicans; assay: Antimicrobial activity against Candida albicans ATCC 10231 assessed as zone of inhibition at 3875 uM incubated overnight at 37 degC; format: functional, organism-based; summary of the method: as §1
[14] = test system: Escherichia coli; assay: Antimicrobial activity against Escherichia coli ATCC 25922 assessed as zone of inhibition at 2862 uM incubated overnight at 37 degC; format: functional, organism-based; summary of the method: as §1
[15] = test system: Staphylococcus aureus; assay: Antimicrobial activity against Staphylococcus aureus ATCC 25923 assessed as zone of inhibition at 2862 uM incubated overnight at 37 degC; format: functional; details: read-out: IZ; summary of the method: as §1
[16] = test system: Staphylococcus aureus; assay: Antimicrobial activity against methicillin-resistant Staphylococcus aureus 344/2-32 assessed as zone of inhibition at 2862 uM incubated overnight at 37 degC; format: functional; details: read-out: IZ
[17] = test system: Pseudomonas aeruginosa; assay: Antimicrobial activity against Pseudomonas aeruginosa ATCC 27853 assessed as zone of inhibition at 2862 uM incubated overnight at 37 degC; format: functional; details: read-out: IZ; summary of the method: as §1
[18] = test system: Streptococcus pyogenes; assay: Antimicrobial activity against Streptococcus pyogenes 345/1 assessed as zone of inhibition at 2862 uM incubated overnight at 37 degC; format: functional; details: read-out: IZ; summary of the method: as §1
[19] = test system: Escherichia coli; assay: Antimicrobial activity against Escherichia coli ATCC 25922 assessed as zone of inhibition at 2211 uM incubated overnight at 37 degC; format: functional, organism-based; summary of the method: as §1
[20] = test system: Staphylococcus aureus; assay: Antimicrobial activity against Staphylococcus aureus ATCC 25923 assessed as zone of inhibition at 2211 uM incubated overnight at 37 degC; format: functional; details: read-out: IZ; summary of the method: as §1
[21] = test system: Staphylococcus aureus; assay: Antimicrobial activity against methicillin-resistant Staphylococcus aureus 344/2-32 assessed as zone of inhibition at 2211 uM incubated overnight at 37 degC; format: functional, organism-based
[22] = test system: Pseudomonas aeruginosa; assay: Antimicrobial activity against Pseudomonas aeruginosa ATCC 27853 assessed as zone of inhibition at 2211 uM incubated overnight at 37 degC; format: functional, organism-based; summary of the method: as §1
[23] = test system: Streptococcus pyogenes; assay: Antimicrobial activity against Streptococcus pyogenes 345/1 assessed as zone of inhibition at 2211 uM incubated overnight at 37 degC; format: functional; details: read-out: IZ; summary of the method: as §1
[24] = test system: Candida albicans; assay: Antimicrobial activity against Candida albicans ATCC 10231 assessed as zone of inhibition at 2211 uM incubated overnight at 37 degC; format: functional, organism-based; summary of the method: as §1
[25] = test system: Escherichia coli; assay: Antimicrobial activity against Escherichia coli ATCC 25922 assessed as zone of inhibition at 2762 uM incubated overnight at 37 degC; format: functional, organism-based; summary of the method: as §1
[26] = test system: Staphylococcus aureus; assay: Antimicrobial activity against Staphylococcus aureus ATCC 25923 assessed as zone of inhibition at 2762 uM incubated overnight at 37 degC; format: functional; details: read-out: IZ; summary of the method: as §1
[27] = test system: Staphylococcus aureus; assay: Antimicrobial activity against methicillin-resistant Staphylococcus aureus 344/2-32 assessed as zone of inhibition at 2762 uM incubated overnight at 37 degC; format: functional, organism-based
[28] = test system: Pseudomonas aeruginosa; assay: Antimicrobial activity against Pseudomonas aeruginosa ATCC 27853 assessed as zone of inhibition at 2762 uM incubated overnight at 37 degC; format: functional, organism-based; summary of the method: as §1
[29] = test system: Streptococcus pyogenes; assay: Antimicrobial activity against Streptococcus pyogenes 345/1 assessed as zone of inhibition at 2762 uM incubated overnight at 37 degC; format: functional; details: read-out: IZ; summary of the method: as §1
[30] = test system: Candida albicans; assay: Antimicrobial activity against Candida albicans ATCC 10231 assessed as zone of inhibition at 2762 uM incubated overnight at 37 degC; format: functional, organism-based; summary of the method: as §1

**Q.** `COC(=O)Nc1nc2ccccc2[nH]1` was tested. Which “inhibition zone (IZ)” value [1] did it give?
**A.** Its value is “inactive”.

**Q.** Which “inhibition zone (IZ)” value [2] does the source give for `C[C@@H]1O[C@@H](OC[C@H]2O[C@@H](Oc3c(-c4ccc(O)c(O)c4)oc4cc(O)cc(O)c4c3=O)[C@H](O)[C@@H](O)[C@@H]2O)[C@H](O)[C@H](O)[C@H]1O` here?
**A.** Its value is “inactive”.

**Q.** What about the “inhibition zone (IZ)” value [3] of the same compound?
**A.** Its value is “inactive”.

**Q.** What about the “inhibition zone (IZ)” value [4] of the same compound?
**A.** Its value is “inactive”.

**Q.** What about the “inhibition zone (IZ)” value [5] of the same compound?
**A.** The value was “inactive”.

**Q.** What about the “inhibition zone (IZ)” value [6] of the same compound?
**A.** The value was “inactive”.

**Q.** And the “inhibition zone (IZ)” value [7]?
**A.** The value was “inactive”.

**Q.** What does the source list for `O=C1C(=O)c2c(-c3ccccc3)ccc3cccc1c23`?
**A.** inhibition zone (IZ) [8]: inactive; zone of inhibition at 3875 µM [9]: 2 mm; inhibition zone (IZ) [10]: inactive; zone of inhibition at 3875 µM [11]: 1 mm; inhibition zone (IZ) [12]: inactive; inhibition zone (IZ) [13]: inactive

**Q.** With `CC1(C)S[C@@H]2[C@H](NC(=O)[C@H](N)c3ccccc3)C(=O)N2[C@H]1C(=O)O` [AMPICILLIN] as the compound, how does the “inhibition zone (IZ)” value [14] read?
**A.** The value was “inactive”.

**Q.** What about the zone of inhibition at 2862 µM [15] of the same compound?
**A.** Its zone of inhibition at 2862 µM is 15 mm.

**Q.** And the zone of inhibition at 2862 µM [16]?
**A.** The zone of inhibition at 2862 µM was 3 mm.

**Q.** And the zone of inhibition at 2862 µM [17]?
**A.** The zone of inhibition at 2862 µM was 2 mm.

**Q.** And the zone of inhibition at 2862 µM [18]?
**A.** The zone of inhibition at 2862 µM was 20 mm.

**Q.** How did the “inhibition zone (IZ)” value [19] turn out when `Oc1ccc(/C=C/c2cc(O)c3c(-c4cc(O)cc(O)c4)c(-c4ccc(O)cc4)oc3c2)cc1` was run?
**A.** The value was “inactive”.

**Q.** What about the zone of inhibition at 2211 µM [20] of the same compound?
**A.** Its zone of inhibition at 2211 µM is 2 mm.

**Q.** What about the “inhibition zone (IZ)” value [21] of the same compound?
**A.** Its value is “inactive”.

**Q.** What about the “inhibition zone (IZ)” value [22] of the same compound?
**A.** The value was “inactive”.

**Q.** And the zone of inhibition at 2211 µM [23]?
**A.** The zone of inhibition at 2211 µM was 1 mm.

**Q.** And the “inhibition zone (IZ)” value [24]?
**A.** Its value is “inactive”.

**Q.** For `O=Cc1cc(O)c2c(-c3cc(O)cc(O)c3)c(-c3ccc(O)cc3)oc2c1`, which “inhibition zone (IZ)” value [25] is on record?
**A.** Its value is “inactive”.

**Q.** And the zone of inhibition at 2762 µM [26]?
**A.** Its zone of inhibition at 2762 µM is 1 mm.

**Q.** What about the “inhibition zone (IZ)” value [27] of the same compound?
**A.** Its value is “inactive”.

**Q.** What about the “inhibition zone (IZ)” value [28] of the same compound?
**A.** Its value is “inactive”.

**Q.** And the zone of inhibition at 2762 µM [29]?
**A.** The zone of inhibition at 2762 µM was 1 mm.

**Q.** What about the “inhibition zone (IZ)” value [30] of the same compound?
**A.** The value was “inactive”.

— ChEMBL document CHEMBL3593182, “Phytochemical Investigation of the Constituents Derived from the Australian Plant Macropidia fuliginosa” (2015)
